# Assay results taken from ChEMBL document CHEMBL3098067, “Novel di-tertiary-butyl phenylhydrazones as dual cyclooxygenase-2/5-lipoxygenase inhibitors: synthesis, COX/LOX inhibition, molecular modeling, and insights into their cytotoxicities” (Bioorg Med Chem Lett, 2014).
# Activity calls are given as the source filed them. The calls are words filed in the database; no cut-off is given here.
# Tests used:
# [1] = Ratio of IC50 for COX-2 positive mouse APC10.1 cells overexpressing HAS-2 to IC50 for COX-2 positive mouse APC10.1 cells transfected with CD44v6shRNA overexpressing HAS-2; assay type: functional
# [2] = Cytotoxicity against COX-2 positive mouse APC10.1 cells transfected with CD44v6shRNA overexpressing HAS-2 assessed as growth inhibition after 48 hrs by MTT assay; assay type: functional, cell-based
# [3] = Ratio of IC50 for COX-2 positive human HCA-7 cells to IC50 for COX-2 positive human HCA-7 cells transfected with CD44v6shRNA; assay type: functional
# [4] = target: T1, Polyunsaturated fatty acid 5-lipoxygenase (Homo sapiens, UniProt P09917); assay: Inhibition of 5-LOX (unknown origin) by ELISA
# T1 sequence (P09917 whole entry): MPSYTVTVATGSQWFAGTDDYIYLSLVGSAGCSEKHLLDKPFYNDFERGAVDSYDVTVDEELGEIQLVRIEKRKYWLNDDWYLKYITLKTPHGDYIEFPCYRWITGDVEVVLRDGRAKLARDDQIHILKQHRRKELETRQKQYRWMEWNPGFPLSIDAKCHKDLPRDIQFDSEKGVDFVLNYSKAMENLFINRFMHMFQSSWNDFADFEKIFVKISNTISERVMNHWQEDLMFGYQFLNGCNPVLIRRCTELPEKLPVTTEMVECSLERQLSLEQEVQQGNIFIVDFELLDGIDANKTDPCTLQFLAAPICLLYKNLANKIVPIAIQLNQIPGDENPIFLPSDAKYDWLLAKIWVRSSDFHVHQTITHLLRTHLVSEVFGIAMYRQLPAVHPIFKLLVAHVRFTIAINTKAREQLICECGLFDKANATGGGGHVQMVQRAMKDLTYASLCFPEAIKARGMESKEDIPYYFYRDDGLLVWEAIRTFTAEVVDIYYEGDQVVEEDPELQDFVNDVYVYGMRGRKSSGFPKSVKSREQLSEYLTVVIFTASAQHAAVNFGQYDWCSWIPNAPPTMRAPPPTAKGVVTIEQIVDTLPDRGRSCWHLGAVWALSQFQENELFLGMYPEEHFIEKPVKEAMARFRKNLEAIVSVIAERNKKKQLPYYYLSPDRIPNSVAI
# How it was run: (§1)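 Assays used enzyme immobilized in ELISA plates, with activity read by ELISA. IC50 values are given in µM.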
# [5] = Cytotoxicity against COX-2 positive mouse APC10.1 cells overexpressing HAS-2 assessed as growth inhibition by CellTiter-96 AQueous assay; assay type: functional, cell-based
# SW480 = assay: Cytotoxicity against COX-2 negative human SW480 cells assessed as growth inhibition by CellTiter-96 AQueous assay; assay type: functional, cell-based
# HT-29 [6] = assay: Cytotoxicity against COX-2 positive human HT-29 cells assessed as growth inhibition by CellTiter-96 AQueous assay; assay type: functional, cell-based
# HCA-7 [7] = assay: Inhibition of hyaluronan-induced CD44v6 in human HCA-7 cells transfected with Has2cDNA assessed as downregulation of COX-1 protein expression at 5 uM after 24 hrs by Western blotting analysis; assay type: cell-based
# How it was run: (§2)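 HCA7 cells were transiently transfected with Has2 cDNA, grown 72 h, then treated for 24 h. Western blots were probed for CD44v6, COX-1, COX-2 and 5-LOX, with longer exposures used to show COX-2 and 5-LOX. The same blot was reprobed for β-tubulin as a loading control.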
# HCA-7 [8] = assay: Inhibition of hyaluronan-induced CD44v6 in human HCA-7 cells transfected with Has2cDNA assessed as downregulation of 5-LOX protein expression at 5 uM after 24 hrs by Western blotting analysis; assay type: cell-based; how it was run: as §2
# [9] = Cytotoxicity against COX-2 positive human HCA-7 cells assessed as growth inhibition by CellTiter-96 AQueous assay; assay type: functional, cell-based
# [10] = Downregulation of hyaluronan-induced CD44v6 protein expression in human HCA-7 cells transfected with Has2cDNA at 5 uM after 24 hrs by Western blotting analysis; assay type: functional, cell-based; how it was run: as §2
# HT-29 [11] = assay: Cytotoxicity against COX-2 positive human HT-29 cells transfected with CD44v6shRNA assessed as growth inhibition after 48 hrs by MTT assay; assay type: functional, cell-based; conditions: HT-29, 48 h
# HT-29 [12] = assay: Ratio of IC50 for COX-2 positive human HT-29 cells to IC50 for COX-2 positive human HT-29 cells transfected with CD44v6shRNA; assay type: functional
# [13] = target: T2, Prostaglandin G/H synthase 2 (Homo sapiens, UniProt P35354); assay: Inhibition of COX-2 (unknown origin) by ELISA
# T2 sequence (P35354 whole entry): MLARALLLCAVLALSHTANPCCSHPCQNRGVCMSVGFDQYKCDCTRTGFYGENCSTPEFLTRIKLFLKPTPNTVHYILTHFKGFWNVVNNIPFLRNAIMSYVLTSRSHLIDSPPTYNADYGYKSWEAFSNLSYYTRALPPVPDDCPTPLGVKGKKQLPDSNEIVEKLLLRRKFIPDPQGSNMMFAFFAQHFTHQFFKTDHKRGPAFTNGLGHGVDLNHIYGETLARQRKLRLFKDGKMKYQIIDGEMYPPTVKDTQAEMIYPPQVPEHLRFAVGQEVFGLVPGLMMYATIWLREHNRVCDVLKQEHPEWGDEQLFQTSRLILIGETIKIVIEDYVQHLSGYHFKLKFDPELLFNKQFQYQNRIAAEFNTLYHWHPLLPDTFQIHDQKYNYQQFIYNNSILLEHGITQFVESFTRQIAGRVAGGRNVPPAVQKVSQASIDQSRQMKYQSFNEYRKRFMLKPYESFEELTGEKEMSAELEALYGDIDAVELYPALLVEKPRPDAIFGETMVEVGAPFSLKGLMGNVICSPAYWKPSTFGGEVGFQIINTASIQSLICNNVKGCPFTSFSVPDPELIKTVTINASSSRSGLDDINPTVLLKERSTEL
# [14] = Cytotoxicity against COX-2 positive human HCA-7 cells transfected with CD44v6shRNA assessed as growth inhibition after 48 hrs by MTT assay; assay type: functional, cell-based; conditions: HCA-7, 48 h
# HCA-7 [15] = assay: Inhibition of hyaluronan-induced CD44v6 in human HCA-7 cells transfected with Has2cDNA assessed as downregulation of COX-2 protein expression at 5 uM after 24 hrs by Western blotting analysis; assay type: cell-based; how it was run: as §2
# [16] = target: T3, Prostaglandin G/H synthase 1 (Ovis aries, UniProt P05979); assay: Inhibition of ram seminal vesicle COX-1 assessed as conversion of arachidonic acid to PGH2; how it was run: as §1
# T3 sequence (P05979 whole entry): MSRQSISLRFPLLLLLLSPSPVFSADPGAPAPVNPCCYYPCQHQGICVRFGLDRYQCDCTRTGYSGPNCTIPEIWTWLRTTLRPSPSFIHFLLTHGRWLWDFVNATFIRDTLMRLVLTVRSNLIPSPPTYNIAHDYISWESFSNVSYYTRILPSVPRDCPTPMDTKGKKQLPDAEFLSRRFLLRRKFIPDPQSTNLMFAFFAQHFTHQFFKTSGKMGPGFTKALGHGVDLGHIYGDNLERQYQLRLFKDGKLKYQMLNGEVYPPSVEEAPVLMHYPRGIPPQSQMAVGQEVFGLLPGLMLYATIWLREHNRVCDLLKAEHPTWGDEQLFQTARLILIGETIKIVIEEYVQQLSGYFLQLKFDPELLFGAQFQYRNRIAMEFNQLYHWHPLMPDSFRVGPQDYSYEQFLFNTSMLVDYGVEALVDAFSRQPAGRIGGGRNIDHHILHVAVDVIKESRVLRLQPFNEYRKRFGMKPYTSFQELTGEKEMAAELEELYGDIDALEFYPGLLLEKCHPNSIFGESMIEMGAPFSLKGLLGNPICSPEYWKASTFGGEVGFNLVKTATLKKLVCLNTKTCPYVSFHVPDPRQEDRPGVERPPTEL
# HT-29 [17] = assay: Downregulation of hyaluronan-induced CD44v6 m-RNA expression in human HT-29 cells transfected with Has2cDNA and CD44v6shRNA at 5 uM after 24 hrs by qRT-PCR analysis; assay type: functional, cell-based
# How it was run: (§3)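 HT29 cells were transiently transfected with Has2 cDNA alone, or with Has2 cDNA followed by CD44v6 shRNA. They were grown 72 h, then treated for 24 h. CD44v6 mRNA was quantified by qRT-PCR in three independent experiments, each with triplicate samples.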
# HT-29 [18] = assay: Downregulation of hyaluronan-induced CD44v6 m-RNA expression in human HT-29 cells transfected with Has2cDNA at 5 uM after 24 hrs by qRT-PCR analysis; assay type: functional, cell-based; how it was run: as §3
# [19] = Cytotoxicity against COX-2, LOX, CD44v6-deficient HIEC6 cells assessed as growth inhibition after 24 hrs by MTT assay; assay type: cell-based; conditions: human, hiec6, 24 h
# How it was run: (§4)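 HCA7 and HIEC6 cells were exposed to a range of test concentrations for 24 h. Cytotoxicity was read by MTT assay and expressed as percent growth inhibition, with untreated cells set to 0% inhibition.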
# HCA-7 [20] = assay: Cytotoxicity against human HCA-7 cells expressing COX-2, 5-LOX, CD44v6 assessed as growth inhibition after 24 hrs by MTT assay; assay type: functional, cell-based; how it was run: as §4
# HCA-7 [21] = assay: Inhibition of hyaluronan-induced CD44v6 in human HCA-7 cells transfected with Has2cDNA assessed as downregulation of 5-LOX protein expression at 50 uM after 24 hrs by Western blotting analysis; assay type: cell-based; how it was run: as §2
# HCA-7 [22] = assay: Inhibition of hyaluronan-induced CD44v6 in human HCA-7 cells transfected with Has2cDNA assessed as downregulation of COX-1 protein expression at 50 uM after 24 hrs by Western blotting analysis; assay type: cell-based; how it was run: as §2
# HCA-7 [23] = assay: Inhibition of hyaluronan-induced CD44v6 in human HCA-7 cells transfected with Has2cDNA assessed as downregulation of COX-2 protein expression at 50 uM after 24 hrs by Western blotting analysis; assay type: cell-based; how it was run: as §2
SMILES,IC50 [4] [µM],IC50 [13] [µM],IC50 [16] [µM],Ratio IC50 [1],IC50 [2] [µM],Ratio IC50 [3],IC50 [5] [µM],IC50 (SW480) [µM],IC50 (HT-29 [6]) [µM],Activity (HCA-7 [7]),Activity (HCA-7 [8]),IC50 [9] [µM],Activity [10],IC50 (HT-29 [11]) [µM],Ratio IC50 (HT-29 [12]),IC50 [14] [µM],Activity (HCA-7 [15]),growth inhibition (GI) (HCA-7 [20]),also measured
Cc1ccc(-c2cc(C(F)(F)F)nn2-c2ccc(S(N)(=O)=O)cc2)cc1 [CELECOXIB],,,,,1.3,,13.4,6.9,5.7,Active,Active,4.9,,0.7,,0.75,Active,,
CC(C)(C)c1cc(C=O)c(O)c(C(C)(C)C)c1,,,,,,,,,,,,,,,,,,Active,
NNC(=O)c1ccccc1O,,,,,,,,,,,,,,,,,,Active,
CC1(C)Cc2c(-c3ccccc3)c(-c3ccc(Cl)cc3)c(CC(=O)O)n2C1 [LICOFELONE],,,0.8,,23,,70.6,68,67,,,60.9,,21.1,,18.5,,,Activity (HCA-7 [21]): Active; Activity (HCA-7 [22]): Active; Activity (HCA-7 [23]): Active

# Now from value to molecule, other results behind:
IC50 [4] [µM],IC50 [13] [µM],IC50 [16] [µM],SMILES,Ratio IC50 [1],IC50 [2] [µM],Ratio IC50 [3],IC50 [5] [µM],IC50 (SW480) [µM],IC50 (HT-29 [6]) [µM],Activity (HCA-7 [7]),Activity (HCA-7 [8]),IC50 [9] [µM],Activity [10],IC50 (HT-29 [11]) [µM],Ratio IC50 (HT-29 [12]),IC50 [14] [µM],Activity (HCA-7 [15]),growth inhibition (GI) (HCA-7 [20]),also measured
5.88,6.49,25.5,CC(C)(C)c1cc(/C=N/NC(=O)c2ccccc2)c(O)c(C(C)(C)C)c1,6.1,1.8,7.7,11.9,35.7,5.7,Active,Active,4.3,Active,0.85,6.7,0.56,Active,,
6.25,7.11,> 300,CC(C)(C)c1cc(/C=N/NC(=O)c2ccncc2)c(O)c(C(C)(C)C)c1,6.1,3,8.4,18.2,33.7,5.8,Active,Active,6.4,Active,0.71,8,0.76,Active,,
8,5.13,44.6,CC(C)(C)c1cc(/C=N/NC(=O)c2ccccc2O)c(O)c(C(C)(C)C)c1,37.3,0.15,21,5.6,15.5,1.8,Active,Active,1.6,Active,0.09,20,0.078,Active,Active,Activity (HT-29 [17]): Active; Activity (HT-29 [18]): Active; Activity [19]: Non-toxic
5.55,8.8,> 300,CC(C)(C)c1cc(/C=N/NC(=O)c2cccnc2)c(O)c(C(C)(C)C)c1,7.2,1.9,14,13.8,37,4.3,Active,Active,3.5,Active,0.35,12,0.26,Active,,
